Experimental data from ChEMBL document CHEMBL2440020, “Design, Synthesis, and Anti-leukemic Activity of Stereochemically Defined Constrained Analogs of FTY720 (Gilenya)” (ACS Med Chem Lett, 2013).
Activity calls are given as the source filed them. The rule behind the calls is not given here.

What was measured:
Type in all cases: functional, cell-based
CCRF-CEM = experiment: Cytotoxicity against Ph-negative human CCRF-CEM cells after 72 hrs by vital dye exclusion/flow cytometric analysis
How it was run: (§1)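 Viability of human leukaemia and prostate cancer lines, and of murine bone marrow cells expressing BCR-Abl p190, was scored by vital dye exclusion and flow cytometry after 72 h of exposure. IC50 values are given as means with SEM and were compared with the reference control by two-tailed t-test.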

BV-173 = experiment: Cytotoxicity against Ph-positive human BV173 cells after 72 hrs by vital dye exclusion/flow cytometric analysis; conditions: BV-173, 72 h; how it was run: as §1
[1] = Cytotoxicity against Ph-positive human SUP-B15 cells after 72 hrs by vital dye exclusion/flow cytometric analysis; conditions: SUP-B15, 72 h; how it was run: as §1
[2] = Cytotoxicity against BCR-ABL fusion protein 190 expressing mouse bone marrow cells after 72 hrs by vital dye exclusion/flow cytometric analysis; conditions: Bone marrow cell; how it was run: as §1
PC-3 = experiment: Cytotoxicity against human PC3 cells after 72 hrs by vital dye exclusion/flow cytometric analysis; conditions: PC-3, 72 h; how it was run: as §1
DU-145 = experiment: Cytotoxicity against human DU145 cells after 72 hrs by vital dye exclusion/flow cytometric analysis; conditions: DU-145, 72 h; how it was run: as §1
NALM-6 = experiment: Cytotoxicity against Ph-negative human NALM6 cells after 72 hrs by vital dye exclusion/flow cytometric analysis; conditions: NALM-6, 72 h; how it was run: as §1
[3] = Cytotoxicity against Ph-negative human BLIN-1 cells after 72 hrs by vital dye exclusion/flow cytometric analysis; how it was run: as §1
SUP-B15 = experiment: Cytotoxicity against Ph-positive human SUP-B15 cells at 0.1 to 10 uM after 72 hrs by vital dye exclusion/flow cytometric analysis
[4] = Downregulation of 4F2hc surface expression in Ph-positive human SUP-B15 cells at 10 uM after 72 hrs by vital dye exclusion/flow cytometric analysis

Compound	IC50 (CCRF-CEM) [µM]	IC50 (BV-173) [µM]	IC50 [1] [µM]	IC50 [2] [µM]	IC50 (PC-3) [µM]	IC50 (DU-145) [µM]	IC50 (NALM-6) [µM]	IC50 [3] [µM]	Activity (SUP-B15)	Activity [4]
CCCCCCCCc1ccc(CO[C@@H]2CN[C@H](CO)C2)cc1	11.6	13.8	16.7	8.4						
CCCCCCCCc1ccc(CO[C@@H]2CN[C@@H](CO)C2)cc1	8.2	3.8	2	0.5	13.5	15.1	13.5	6.9		
CCCCCCCCc1ccc(CO[C@@H]2CN[C@@H](C)C2)cc1									Active	Active
CCCCCCCCc1ccc(CO[C@@H]2CCNC2)cc1									Active	Active
CCCCCCCCc1ccc(CO[C@@H]2CCN[C@H]2CO)cc1									inactive	
CCCCCCCCc1ccc(CO[C@H]2CN[C@H](C)C2)cc1									Active	Active
CCCCCCCCc1ccc(CO[C@H]2CCNC2)cc1									Active	Active
CCCCCCCCc1ccc(CO[C@H]2CN[C@H](CO)C2)cc1	11	10.4	7.7	5.7	14.3	10.8	15	7.5		
CCCCCCCCc1ccc(CO[C@@H]2CN[C@@H](COC)C2)cc1									Active	Active
CCCCCCCCc1ccc(CO[C@H]2CN[C@@H](CO)C2)cc1	8.1	9.7	8.3	4						
CCCCCCCCc1ccc(CCC(N)(CO)CO)cc1 [FINGOLIMOD]	6.8	6.3	6.8	3.3	9.8	6.5	9.6	5.5		
